Measured values as given in ChEMBL document CHEMBL3868626, “Discovery of novel multi-target indole-based derivatives as potent and selective inhibitors of chikungunya virus replication” (Bioorg Med Chem, 2017).
Activity calls are given as the source filed them. The calls are words filed in the database; no cut-off is given here.

What was measured:
[1] = system: Chikungunya virus; test: Antiviral activity against Chikungunya virus 899 infected in African green monkey Vero cells assessed as inhibition of virus-induced cytopathogenic effect measured 5 days post infection by MTS/PMS based microscopic analysis; assay type: functional, cell-based; conditions: Chikungunya virus, 899, Vero, 120 h
[2] = Cytotoxicity against African green monkey Vero cells assessed as reduction in metabolic activity by MTS/PMS based microscopic analysis; assay type: toxicity, cell-based; conditions: chlorocebus sabaeus
Method in brief: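 Uninfected Vero cells exposed to compound dilution series; overall metabolic activity measured by MTS/PMS, with microscopic checks of cell/monolayer morphology. CC50 = concentration reducing metabolic activity by 50%, by logarithmic interpolation.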

[3] = Selectivity index, ratio of CC50 for African green monkey Vero cells to EC50 for Chikungunya virus 899 infected in African green monkey Vero cells; assay type: toxicity, cell-based; conditions: read-out: Ratio CC50/EC50
Method in brief: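 Ratio of CC50 in uninfected Vero cells (MTS/PMS) to EC50 for inhibition of CHIKV 899-induced CPE in Vero cells, both from logarithmic interpolation.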

[4] = system: Chikungunya virus; test: Antiviral activity against Chikungunya virus 899 infected in African green monkey Vero A cells assessed as reduction in viral RNA level incubated for 48 hrs by qRT-PCR analysis; assay type: functional, cell-based; conditions: for EC50: Chikungunya virus, 899, Vero
[5] = system: Chikungunya virus; test: Antiviral activity against Chikungunya virus 899 infected in African green monkey Vero A cells assessed as reduction in infectious virus particle production incubated for 48 hrs by end-point titration assay; assay type: functional, cell-based; conditions: for EC50: Chikungunya virus, 899, Vero
[6] = system: Semliki Forest virus; test: Antiviral activity against Semliki forest virus infected in African green monkey Vero A cells assessed as inhibition of virus-induced cytopathogenic effect measured 5 days post infection by MTS/PMS based microscopic analysis; assay type: functional, cell-based; conditions: 120 h
[7] = system: Sindbis virus; test: Antiviral activity against Sindbis virus infected in African green monkey Vero A cells assessed as inhibition of virus-induced cytopathogenic effect measured 5 days post infection by MTS/PMS based microscopic analysis; assay type: functional, cell-based; conditions: 120 h
[8] = system: Chikungunya virus; test: Antiviral activity against Chikungunya virus 899 pseudoparticles infected in African green monkey BGM cells assessed as inhibition of pseudoparticles entry after 72 hrs by luciferase reporter gene assay; assay type: functional, cell-based; conditions: Chikungunya virus, 899, BGM
Method in brief: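 BGM cells at 2.5 × 10^4/well adhered overnight; serial compound dilutions added, then cells infected with lentiviral pseudoparticles bearing CHIKV glycoproteins and firefly luciferase reporter. After 72 h cells lysed and intracellular luciferase activity measured as entry read-out. Mean ± SD, ≥3 independent experiments.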

[9] = Cytotoxicity against African green monkey BGM cells; assay type: toxicity, cell-based; conditions: chlorocebus aethiops
[10] = system: Chikungunya virus; test: Antiviral activity against Chikungunya virus 899 infected in African green monkey Vero A cells assessed as inhibition of viral replication at post entry step by measuring reduction in intracellular viral RNA treated up to 6 hrs post infection measured after 24 hrs by qRT-PCR analysis; assay type: functional, cell-based
[11] = system: Chikungunya virus; test: Antiviral activity against Chikungunya virus 899 infected in African green monkey Vero A cells assessed as inhibition of viral replication by measuring reduction in intracellular viral RNA treated 2 hrs prior to infection measured after 24 hrs by qRT-PCR analysis; assay type: functional
[12] = system: Chikungunya virus; test: Antiviral activity against Chikungunya virus 899 infected in African green monkey Vero A cells assessed as inhibition of viral replication at post entry step by measuring reduction in intracellular viral RNA treated 2 hrs post infection measured after 24 hrs by qRT-PCR analysis; assay type: functional
[13] = system: Chikungunya virus; test: Antiviral activity against Chikungunya virus assessed as inhibition of virus replication by cell based assay; assay type: functional

In the case of `Cn1c(CSc2ccccc2C(F)(F)F)c(C(=O)OC(C)(C)C)c2cc(O)c(Br)cc21`, the EC50 [1] is reported as 9.6 µM, the CC50 [2] is reported as 26 µM and the selectivity ratio [3] is reported as 2.7.

Compound `CN(C)Cc1c(O)ccc2c1c(C(=O)OC(C)(C)C)c(C[S+]([O-])c1ccccc1C(F)(F)F)n2C` (centres undefined) has an EC50 [1] of 22 µM, a CC50 [2] of 66 µM and a selectivity ratio [3] of 3.

`Cn1c(CSc2c(Cl)cccc2Cl)c(C(=O)OC(C)(C)C)c2cc(O)c(Br)cc21` gave an EC50 [1] of 5.7 µM, a CC50 [2] of 13 µM and a selectivity ratio [3] of 2.3.

In the case of `CN(C)Cc1c(O)c(Br)cc2c1c(C(=O)OC(C)(C)C)c(C[S+]([O-])c1ccccc1C(F)(F)F)n2C` (centres undefined), the EC50 [1] is reported as 12 µM, the CC50 [2] is reported as 56 µM and the selectivity ratio [3] is reported as 4.6.

For `Cn1c(C[S+]([O-])c2c(Cl)cccc2Cl)c(C(=O)OC(C)(C)C)c2cc(O)ccc21` (centres undefined), the EC50 [1] was 20 µM, the CC50 [2] was 151 µM and the selectivity ratio [3] was 7.6.

With `Cn1c(C[S+]([O-])c2ccc(Cl)cc2)c(C(=O)OC(C)(C)C)c2cc(O)ccc21` (centres undefined) the EC50 [1] was 8.2 µM, the CC50 [2] was 93 µM and the selectivity ratio [3] was 11.

In the case of `Cn1c(C[S+]([O-])c2ccc(F)cc2)c(C(=O)OC(C)(C)C)c2cc(O)ccc21` (centres undefined), the EC50 [1] is reported as 17 µM, the CC50 [2] is reported as greater than 100 µM and the selectivity ratio [3] is reported as greater than 5.7.

`CN(C)Cc1c(O)ccc2c1c(C(=O)OC(C)(C)C)c(C[S+]([O-])c1c(Cl)cccc1Cl)n2C` (centres undefined) gave an EC50 [1] of 4.1 µM, a CC50 [2] of 9.2 µM and a selectivity ratio [3] of 2.2.

`Cn1c(C[S+]([O-])c2ccccc2C(F)(F)F)c(C(=O)OC(C)(C)C)c2cc(O)c(Br)cc21` (centres undefined) showed an EC50 [1] of 9.6 µM, a CC50 [2] of 26 µM and a selectivity ratio [3] of 2.7.

In the case of `Cn1c(CSc2ccccc2C(F)(F)F)c(C(=O)OC(C)(C)C)c2cc(O)ccc21`, the EC50 [1] is reported as 3.4 µM, the CC50 [2] is reported as 19 µM and the selectivity ratio [3] is reported as 4.1.

Work on `Cn1c(C[S+]([O-])c2ccc(C(F)(F)F)cc2)c(C(=O)OC(C)(C)C)c2cc(O)ccc21` (centres undefined) yielded an EC50 [1] of 13 µM, a CC50 [2] of 24 µM and a selectivity ratio [3] of 1.9.

Compound `CN(C)Cc1c(O)c(Br)cc2c1c(C(=O)OC(C)(C)C)c(CSc1c(Cl)cccc1Cl)n2C` has an EC50 [1] of no less than 17 µM and a CC50 [2] of 17 µM.

Work on `Cn1c(C[S+]([O-])c2ccccc2C(F)(F)F)c(C(=O)OC(C)(C)C)c2cc(CO)ccc21` (centres undefined) yielded an EC50 [1] of 32 µM, a CC50 [2] greater than 468 µM and a selectivity ratio [3] greater than 14.6. The EC50 [4] was 9 µM, the EC50 [5] was 10 µM and the EC50 [6] was 128 µM. It also gave an EC50 [7] of 96 µM, an EC50 [8] of 36 µM and a CC50 [9] greater than 60 µM.

With `Cn1c(C[S+]([O-])c2ccccc2C(F)(F)F)c(C(=O)OC(C)(C)C)c2cc(O)ccc21` (centres undefined) the EC50 [1] was 6.5 µM, the CC50 [2] was 156 µM and the selectivity ratio [3] was 22. For the same compound, the Activity [4] was “Dose-dependent effect”, the EC50 [4] was 1 µM and the Activity [5] was “Dose-dependent effect”. For the same compound, the EC50 [5] was 1 µM, the EC50 [6] was 33 µM and the EC50 [7] was 20 µM. For the same compound, the EC50 [8] was 27 µM, the CC50 [9] was 50 µM and the inhibition [10] was “Active”.

`Cn1c(CSc2ccc(C(F)(F)F)cc2)c(C(=O)OC(C)(C)C)c2cc(O)ccc21` showed an EC50 [1] of 3.6 µM, a CC50 [2] of 11 µM and a selectivity ratio [3] of 3.1.

With `Cn1c(CSc2ccc(Cl)cc2)c(C(=O)OC(C)(C)C)c2cc(O)ccc21` the EC50 [1] was 4.8 µM, the CC50 [2] was 15 µM and the selectivity ratio [3] was 3.2.

`Cn1c(CSc2ccc(F)cc2)c(C(=O)OC(C)(C)C)c2cc(O)ccc21` showed an EC50 [1] of 4.5 µM, a CC50 [2] of 11 µM and a selectivity ratio [3] of 3.2.

In the case of `Cn1c(C[S+]([O-])c2c(Cl)cccc2Cl)c(C(=O)OC(C)(C)C)c2cc(CO)ccc21` (centres undefined), the EC50 [1] is reported as 30 µM, the CC50 [2] is reported as 397 µM and the selectivity ratio [3] is reported as 13.2.

Work on `Cn1c(CSc2c(Cl)cccc2Cl)c(C(=O)OC(C)(C)C)c2cc(O)ccc21` yielded an EC50 [1] of 2.9 µM, a CC50 [2] of 7.8 µM and a selectivity ratio [3] of 2.7.

With `CCOC(=O)c1c(CSc2ccccc2)n(C)c2cc(Br)c(O)c(CN(C)C)c12` [UMIFENOVIR] the EC50 [1] was 35 µM, the CC50 [2] was 161 µM and the selectivity ratio [3] was 4.6. For the same compound, the EC50 [8] was 4.4 µM, the CC50 [9] was greater than 60 µM and the “inhibition (INH)” value [11] was greater than 50%. The “inhibition (INH)” value [12] was greater than 50% and the EC50 [13] was less than 10 µg/mL.
